What follows are compounds tested on Mus musculus (assay: Antidepressant activity in ip dosed CD1 mouse assessed as inhibition of tetrabenazine methanesulfonate-induced reserpine like behavior administered 30 mins before tetrabenazine methanesulfonate challenge measured after 30 mins).
Format: functional
Method in brief: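 Male CD-1 mice, groups of five, given test compound ip; tetrabenazine methanesulfonate 40 mg/kg ip 30 min later; after a further 30 min mice placed in individual containers and ptosis scored on a three-point scale (eyes closed = 2).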

First: CCOC(=O)N1CCC(OCc2ccccc2)(c2ccccc2)CC1
Second: CN1CCC(OCc2ccccc2)(c2ccccc2)CC1.Cl
The ED50 of the first is higher: greater than 20 mg/kg for the first, 6.2 mg/kg for the second.

Compared with `ON1CCC(c2ccccc2Cc2ccccc2)CC1`, `O=C(Oc1ccccc1)N1CCC(c2ccccc2Cc2ccccc2)CC1` is higher in ED50: 7.3 mg/kg for the first, greater than 20 mg/kg for the second.

`Oc1ccc(Cc2ccccc2C2CCNCC2)cc1` and `Br.Fc1ccc(Cc2ccccc2C2CCNCC2)cc1` are within 1.5-fold of each other in ED50: 1.2 mg/kg for the first, 1.5 mg/kg for the second.

Going from `Br.COc1ccc(Cc2ccccc2C2CCN(C)CC2)cc1` to `Br.CN1CCC(c2ccccc2Cc2ccc(F)cc2)CC1`, the ED50 falls from greater than 20 mg/kg to 4.9 mg/kg.

`CN(C)CCC=C1c2ccccc2CCc2ccccc21` [AMITRIPTYLINE] and `CN(C)CCCN1c2ccccc2CCc2ccccc21` [IMIPRAMINE] are within 1.5-fold of each other in ED50: 1.9 mg/kg for the first, 1.3 mg/kg for the second.

`CN1CCC(O)(c2cccc(Cc3ccccc3)c2)CC1` and `CN1CCC(O)(c2ccc(Cc3ccccc3)cc2)CC1` cannot be ordered by ED50: greater than 20 mg/kg for the first, greater than 20 mg/kg for the second.

`CC(=O)OC1(c2ccccc2Cc2ccccc2)CCN(C)CC1.Cl` and `COC1(c2ccccc2Cc2ccccc2)CCN(C)CC1.Cl` cannot be ordered by ED50: greater than 20 mg/kg for the first, greater than 20 mg/kg for the second.

`Br.CN1CC=C(c2cccc(Cc3ccccc3)c2)CC1` and `Br.CN1CC=C(c2ccc(Cc3ccccc3)cc2)CC1` cannot be ordered by ED50: greater than 20 mg/kg for the first, greater than 20 mg/kg for the second.

`Br.COc1ccc(Cc2ccccc2C2=CCN(C)CC2)cc1` and `COc1ccc(Cc2ccccc2C2(O)CCN(C)CC2)cc1` cannot be ordered by ED50: greater than 20 mg/kg for the first, greater than 20 mg/kg for the second.

`C1=C(c2ccccc2Cc2ccccc2)CCN(Cc2ccccc2)C1.Cl` and `C1=C(c2ccccc2Cc2ccccc2)CCN(CCc2ccccc2)C1` cannot be ordered by ED50: greater than 20 mg/kg for the first, greater than 20 mg/kg for the second.

`c1ccc(CCN2CCC(OCc3ccccc3)(c3ccccc3)CC2)cc1` and `OC1(c2ccccc2Cc2ccccc2)CCN(CCc2ccccc2)CC1` cannot be ordered by ED50: greater than 20 mg/kg for the first, greater than 20 mg/kg for the second.

First: CNCCCN1c2ccccc2CCc2ccccc21 [DESIPRAMINE]
Second: CN1CCC(O)(c2ccccc2Cc2ccccc2)CC1
The ED50 of the first is 22-fold lower: 0.8 mg/kg for the first, 18 mg/kg for the second.

Compared with `Cl.c1ccc(COC2(c3ccccc3)CCN(CC3CC3)CC2)cc1`, `Cl.c1ccc(COC2(c3ccccc3)CCNCC2)cc1` is 1.6-fold higher in ED50: 6.3 mg/kg for the first, 10.1 mg/kg for the second.

Compared with `COC1(c2ccccc2Cc2ccccc2)CCNCC1`, `CC(=O)OC1(c2ccccc2Cc2ccccc2)CCN(Cc2ccccc2)CC1.Cl` is higher in ED50: 7.8 mg/kg for the first, greater than 20 mg/kg for the second.

Going from `COc1ccc(Cc2ccccc2C2CCNCC2)cc1.Cl` to `CN1CCC(c2ccccc2Cc2ccc(O)cc2)CC1`, the ED50 rises from 7.1 mg/kg to greater than 20 mg/kg.

Going from `Cl.OC1(c2ccccc2Cc2ccccc2)CCN(Cc2ccccc2)CC1` to `Br.c1ccc(CCN2CCC(c3ccccc3Cc3ccccc3)CC2)cc1`, the ED50 falls from greater than 20 mg/kg to 10.8 mg/kg.

`CC(=O)OC1(c2cccc(Cc3ccccc3)c2)CCN(C)CC1.Cl` gave an ED50 greater than 20 mg/kg.

Each compound was assayed against Transporter (Rattus norvegicus, UniProt Q63380) (assay: Inhibition of NET-mediated norepinephrine uptake in rat brain synaptosomes).
Format: subcellular

Chain of Transporter (Q63380 whole entry): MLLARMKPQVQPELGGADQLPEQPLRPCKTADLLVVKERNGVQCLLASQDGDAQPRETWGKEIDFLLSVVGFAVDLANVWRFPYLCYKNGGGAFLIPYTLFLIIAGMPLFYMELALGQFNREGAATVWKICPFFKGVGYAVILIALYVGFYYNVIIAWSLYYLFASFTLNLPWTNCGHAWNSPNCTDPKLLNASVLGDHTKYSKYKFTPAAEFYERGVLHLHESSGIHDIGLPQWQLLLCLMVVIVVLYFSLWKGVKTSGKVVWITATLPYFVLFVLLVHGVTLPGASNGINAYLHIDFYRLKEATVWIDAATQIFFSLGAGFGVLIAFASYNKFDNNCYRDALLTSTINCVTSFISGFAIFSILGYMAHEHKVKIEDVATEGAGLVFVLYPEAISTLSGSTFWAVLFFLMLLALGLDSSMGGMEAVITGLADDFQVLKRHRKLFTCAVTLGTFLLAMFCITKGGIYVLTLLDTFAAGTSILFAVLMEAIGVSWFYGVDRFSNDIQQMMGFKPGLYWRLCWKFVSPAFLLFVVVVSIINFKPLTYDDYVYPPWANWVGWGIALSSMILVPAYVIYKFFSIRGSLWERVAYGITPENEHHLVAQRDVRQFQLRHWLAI

`c1ccc(C2OC3(CCNCC3)c3ccccc32)cc1` (centres undefined) showed an IC50 of 0.01 µM.

Source: ChEMBL document CHEMBL3244303, “Synthesis of spiro[isobenzofuran-1(3H),4'-piperidines] as potential central nervous system agents. 5. Conformationally mobile analogues derived by furan ring opening” (J Med Chem, 1979)
